The values below come from ChEMBL document CHEMBL4145652, “Chemoenzymatic Synthesis and Pharmacological Characterization of Functionalized Aspartate Analogues As Novel Excitatory Amino Acid Transporter Inhibitors” (J Med Chem, 2018).

Holding throughout (format): cell-based
Test [1] has as its target T1, Excitatory amino acid transporter 4 (Rattus norvegicus, UniProt O35921).
T1 sequence (O35921 whole entry): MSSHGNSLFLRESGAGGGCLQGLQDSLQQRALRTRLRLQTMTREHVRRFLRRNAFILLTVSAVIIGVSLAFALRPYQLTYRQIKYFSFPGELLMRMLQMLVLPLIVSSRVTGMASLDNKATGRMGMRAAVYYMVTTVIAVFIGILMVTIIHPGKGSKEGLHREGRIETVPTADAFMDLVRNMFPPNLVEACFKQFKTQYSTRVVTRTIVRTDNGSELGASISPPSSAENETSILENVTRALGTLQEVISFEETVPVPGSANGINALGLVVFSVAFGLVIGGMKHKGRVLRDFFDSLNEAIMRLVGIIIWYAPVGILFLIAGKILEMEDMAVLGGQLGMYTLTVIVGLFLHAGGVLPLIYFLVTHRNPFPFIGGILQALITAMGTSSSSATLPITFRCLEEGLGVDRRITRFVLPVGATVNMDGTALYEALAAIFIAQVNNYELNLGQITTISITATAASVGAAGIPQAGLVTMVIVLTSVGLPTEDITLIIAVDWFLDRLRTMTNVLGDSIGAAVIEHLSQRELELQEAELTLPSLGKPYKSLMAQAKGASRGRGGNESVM
The test can be described thus: Inhibition of rat EAAT4 expressed in tsA201 cells assessed as reduction in [3H]-D-Asp uptake incubated for 4 mins by scintillation counting method. To be noted: read-out: IC50. Put shortly:
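Rat EAAT4 stably expressed in tsA201 cells, induced with 1 μg/mL tetracycline during overnight plating. [3H]-D-Asp (100 nM) uptake with graded compound concentrations ran for 4 min at 37 °C in HEPES-buffered HBSS, pH 7.4. Uptake was linear at this time. Nonspecific uptake was defined by 3 mM L-Glu. Read-out by scintillation counting. IC50 came from a Hill-equation fit. Three or four independent assays in duplicate.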

Test [2] addresses T2, Excitatory amino acid transporter 2 (Homo sapiens, UniProt P43004). Put plainly: Potency index, ratio of IC50 for NBI59159 to IC50 for test compound for inhibition of human EAAT2 expressed in HEK293 cells assessed as reduction in [3H]-D-Asp uptake incubated for 4 mins by scintillation counting method.
For test [3], the target named is T2, Excitatory amino acid transporter 2. Put plainly: Inhibition of human EAAT2 expressed in HEK293 cells assessed as reduction in [3H]-D-Asp uptake incubated for 4 mins by scintillation counting method. The settings on record: read-out: IC50. A digest of the protocol: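 HEK293 cells stably expressing human EAAT1, EAAT2 or EAAT3 were plated 16–24 h before the assay. Cells were washed and incubated with 100 nM [3H]-D-Asp plus graded compound concentrations in HBSS/20 mM HEPES/CaCl2/MgCl2, pH 7.4, for 4 min at 37 °C. Uptake was in the linear range at this time. Nonspecific uptake was defined with 3 mM L-Glu. Cells were washed ice-cold and counted by scintillation. IC50 came from a Hill-equation fit. Three or four independent assays in duplicate.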

Test [4] deals with T3, Excitatory amino acid transporter 1 (Homo sapiens, UniProt P43003). Put plainly: Potency index, ratio of IC50 for DL-TBOA to IC50 for test compound for inhibition of human EAAT1 expressed in HEK293 cells assessed as reduction in [3H]-D-Asp uptake incubated for 4 mins by scintillation counting method. A digest of the protocol:
(§1)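 Stable HEK293 lines expressing human transporter, plated on poly-D-lysine 16–24 h before assay. Washed cells were given HBSS/20 mM HEPES/1 mM CaCl2/1 mM MgCl2, pH 7.4, with 100 nM [3H]-D-Asp plus graded inhibitor for 4 min at 37 °C. Nonspecific uptake was taken with 3 mM L-Glu. IC50 came from a Hill fit; index = DL-TBOA IC50 ÷ test IC50. Three or four independent runs in duplicate.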

Test [5] has as its target T2, Excitatory amino acid transporter 2. The test can be described thus: Potency index, ratio of IC50 for DL-TBOA to IC50 for test compound for inhibition of human EAAT2 expressed in HEK293 cells assessed as reduction in [3H]-D-Asp uptake incubated for 4 mins by scintillation counting method. Put shortly: as §1
Test [6] deals with T3, Excitatory amino acid transporter 1. Put plainly: Potency index, ratio of IC50 for NBI59159 to IC50 for test compound for inhibition of human EAAT1 expressed in HEK293 cells assessed as reduction in [3H]-D-Asp uptake incubated for 4 mins by scintillation counting method.
Test [7] concerns the target T4, Excitatory amino acid transporter 3 (Homo sapiens) (UniProt P43005).
T4 sequence (whole entry): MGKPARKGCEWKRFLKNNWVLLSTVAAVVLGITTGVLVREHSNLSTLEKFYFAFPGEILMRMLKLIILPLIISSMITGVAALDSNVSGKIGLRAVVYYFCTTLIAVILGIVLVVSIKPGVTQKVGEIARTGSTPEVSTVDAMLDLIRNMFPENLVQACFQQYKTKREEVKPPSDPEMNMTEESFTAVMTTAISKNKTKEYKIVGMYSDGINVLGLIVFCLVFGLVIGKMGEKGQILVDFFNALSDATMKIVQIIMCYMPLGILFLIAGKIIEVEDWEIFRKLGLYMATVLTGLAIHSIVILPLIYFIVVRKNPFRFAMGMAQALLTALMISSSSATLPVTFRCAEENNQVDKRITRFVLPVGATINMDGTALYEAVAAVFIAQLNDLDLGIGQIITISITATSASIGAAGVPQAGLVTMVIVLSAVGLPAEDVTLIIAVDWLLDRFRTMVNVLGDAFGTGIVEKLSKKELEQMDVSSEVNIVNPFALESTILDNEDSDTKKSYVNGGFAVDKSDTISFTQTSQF
The test can be described thus: Potency index, ratio of IC50 for DL-TBOA to IC50 for test compound for inhibition of human EAAT3 expressed in HEK293 cells assessed as reduction in [3H]-D-Asp uptake incubated for 4 mins by scintillation counting method. Put shortly:
as §1

Test [8] deals with T4, Excitatory amino acid transporter 3 (Homo sapiens). Put plainly: Potency index, ratio of IC50 for NBI59159 to IC50 for test compound for inhibition of human EAAT3 expressed in HEK293 cells assessed as reduction in [3H]-D-Asp uptake incubated for 4 mins by scintillation counting method.
Test [9] has as its target T5, Excitatory amino acid transporter 3 (Homo sapiens, UniProt P43005).
T5 sequence (P43005 whole entry): T4 sequence (whole entry)
Put plainly: Inhibition of human EAAT3 expressed in HEK293 cells assessed as reduction in [3H]-D-Asp uptake incubated for 4 mins by scintillation counting method. A digest of the protocol: (§2)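 HEK293 cells stably expressing human EAAT1, EAAT2 or EAAT3 were plated 16–24 h before the assay. Cells were washed and incubated with 100 nM [3H]-D-Asp plus graded compound concentrations in HBSS/20 mM HEPES/CaCl2/MgCl2, pH 7.4, for 4 min at 37 °C. Uptake was in the linear range at this time. Cells were washed ice-cold and counted by scintillation. IC50 came from a Hill-equation fit. Three or four independent assays in duplicate.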

In test [10] the target is T3, Excitatory amino acid transporter 1. Put plainly: Inhibition of human EAAT1 expressed in HEK293 cells assessed as reduction in [3H]-D-Asp uptake incubated for 4 mins by scintillation counting method. A digest of the protocol: as §2
In test [11] the target is T6, Excitatory amino acid transporter 4 (Rattus norvegicus) (UniProt O35921).
T6 sequence (whole entry): T1 sequence (O35921 whole entry)
The test can be described thus: Potency index, ratio of IC50 for DL-TBOA to IC50 for test compound for inhibition of rat EAAT4 expressed in tsA201 cells assessed as reduction in [3H]-D-Asp uptake incubated for 4 mins by scintillation counting method. Put shortly: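 Stable rat EAAT4 tsA201 line induced with 1 µg/mL tetracycline on plating, 16–24 h before assay. Uptake used 100 nM [3H]-D-Asp with graded inhibitor in HEPES-buffered HBSS, pH 7.4, for 4 min at 37 °C. 3 mM L-Glu defined nonspecific uptake. Scintillation counts were Hill-fitted for IC50; index = DL-TBOA IC50 ÷ test IC50. Three or four independent runs in duplicate.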

T3 sequence (P43003 whole entry): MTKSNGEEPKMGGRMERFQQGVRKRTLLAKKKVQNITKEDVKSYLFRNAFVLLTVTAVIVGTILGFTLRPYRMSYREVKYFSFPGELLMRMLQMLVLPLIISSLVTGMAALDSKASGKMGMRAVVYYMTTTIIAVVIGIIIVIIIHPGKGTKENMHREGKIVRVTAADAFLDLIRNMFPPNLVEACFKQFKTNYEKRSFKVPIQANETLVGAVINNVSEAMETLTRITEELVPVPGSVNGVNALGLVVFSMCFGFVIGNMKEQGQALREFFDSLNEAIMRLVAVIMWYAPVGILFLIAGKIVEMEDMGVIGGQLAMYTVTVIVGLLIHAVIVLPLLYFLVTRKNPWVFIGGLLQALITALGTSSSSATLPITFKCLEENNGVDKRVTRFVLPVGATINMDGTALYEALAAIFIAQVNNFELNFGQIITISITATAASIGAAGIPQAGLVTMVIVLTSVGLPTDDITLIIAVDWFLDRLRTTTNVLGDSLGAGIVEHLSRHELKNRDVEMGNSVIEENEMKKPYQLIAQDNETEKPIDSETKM
T2 sequence (P43004 whole entry): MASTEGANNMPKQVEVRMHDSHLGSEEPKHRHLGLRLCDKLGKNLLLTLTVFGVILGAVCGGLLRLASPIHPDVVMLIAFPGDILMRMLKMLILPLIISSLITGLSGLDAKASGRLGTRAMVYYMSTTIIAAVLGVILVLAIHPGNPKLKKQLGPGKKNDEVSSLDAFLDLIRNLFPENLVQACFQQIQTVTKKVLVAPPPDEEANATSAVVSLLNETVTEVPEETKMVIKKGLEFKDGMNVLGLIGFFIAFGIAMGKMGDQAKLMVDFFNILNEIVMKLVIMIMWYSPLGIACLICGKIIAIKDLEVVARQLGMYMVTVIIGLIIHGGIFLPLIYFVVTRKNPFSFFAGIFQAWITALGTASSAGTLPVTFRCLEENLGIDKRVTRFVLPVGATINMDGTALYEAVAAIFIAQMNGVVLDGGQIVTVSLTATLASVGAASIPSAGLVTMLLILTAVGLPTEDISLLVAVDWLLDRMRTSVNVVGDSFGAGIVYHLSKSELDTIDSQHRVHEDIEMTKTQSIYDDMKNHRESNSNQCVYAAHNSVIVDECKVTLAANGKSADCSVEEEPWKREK

Turning to `N[C@H](C(=O)O)[C@H](OCc1ccccc1)C(=O)Nc1ccc2c(c1)Cc1ccccc1-2`, the 50% inhibitory concentration (IC50) in test [1] came out at 80 nM; in test [3], 47 nM; in test [9] it was 55 nM; in test [10], 12 nM. The Ratio IC50 in test [2] amounted to 30; in test [4], 180; in [5], 40; in test [6] it was 83; in test [7], 69; in [8], 1.6. In test [11], the Ratio IC50 worked out at 29.
